The nature of data set [1]: Apparent permeability from apical to basolateral side in human Caco2 cells at 10 uM after 60 mins by LC-MS/MS analysis. As to conditions: Caco-2. (In general: Caco-2 cells form a polarised layer with tight junctions and transporters.)
Data set [2] in a line: Efflux ratio of apparent permeability from apical to basolateral side to basolateral to apical side in human Caco2 cells at 10 uM after 60 mins by LC-MS/MS analysis. As to conditions: Caco-2.
The nature of data set [3]: Apparent permeability from basolateral to apical side in human Caco2 cells at 10 uM after 60 mins by LC-MS/MS analysis. Conditions: Caco-2.
Data set [4] in a line: Metabolic stability in rat liver microsomes assessed as compound remaining at 1 uM after 30 mins by LC-MS/MS. Type of data set: ADME, Microsome. As to conditions: read-out: Stability. (In general: Liver microsomes are a subcellular fraction often used to study metabolism.)
A further data set has as its target Dipeptidyl peptidase 8 (Homo sapiens, UniProt Q6V1X1). The data set is described as follows: Inhibition of DPP8.
In the next data set the target is Dipeptidyl peptidase 4 (Homo sapiens, UniProt P27487). The data set is described as follows: Inhibition of human DPP4 after 10 mins.
Another data set has as its target Dipeptidyl peptidase 9 (Homo sapiens, UniProt Q86TI2). Put plainly: Inhibition of DPP9.
Data set [5] has as its system Mus musculus. Put plainly: Reduction of glucose excursions in ob/ob type 2 diabetes mouse model at 1 mg/kg, po measured after 45 mins by oral glucose tolerance test. Type of data set: functional. Conditions: 0.75 h. The method, boiled down:
(§1)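 OGTT after oral treatment: C57BL/6j lean mice at 3 mg/kg, and ob/ob mice at 1, 3 and 10 mg/kg. Blood glucose followed over the glucose challenge; excursion expressed as AUC₀₋₁₂₀ change rate (percent inhibition).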

The subject of data set [6] is Mus musculus. The data set is described as follows: Reduction of glucose excursions in ob/ob type 2 diabetes mouse model at 3 mg/kg, po measured after 45 mins by oral glucose tolerance test. Type of data set: functional. As to conditions: 0.75 h. The method in brief: as §1
A short description of data set [7]: Oral bioavailability in Sprague-Dawley rat at 20 to 25 mg/kg administered as single dose. The format is ADME, organism-based. Conditions: in vivo.
A short description of data set [8]: Half life in Sprague-Dawley rat at 20 to 25 mg/kg, po and […], iv administered as single dose. Type of data set: ADME, organism-based. Also on record: dose 20-25 mg/kg, route oral. Conditions: in vivo.
Data set [9] concerns Mus musculus. Put plainly: Reduction of glucose excursions in C57Bl/6j lean mouse at 3 mg/kg, po measured after 45 mins by oral glucose tolerance test. Type of data set: functional, organism-based. Also on record: dose 3 mg/kg. The method in brief:
as §1

Data set [10] has as its system Mus musculus. Put plainly: Reduction of glucose excursions in ob/ob type 2 diabetes mouse model at 10 mg/kg, po measured after 45 mins by oral glucose tolerance test. The format is functional. As to conditions: 0.75 h. The method in brief: as §1
Data set [11] addresses Voltage-gated inwardly rectifying potassium channel KCNH2 (Homo sapiens, UniProt Q12809).
A short description of data set [12]: Metabolic stability in rat liver microsomes assessed as compound turnover at 1 uM after 30 mins by LC-MS/MS. The format is ADME, Microsome. As to conditions: read-out: Drug metabolism. The method in brief:
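Pooled rat liver microsomes, 30 min incubation; read-out is percent compound turnover (hepatic first-pass effect); mean of at least three independent determinations.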

pIC50: −log10 of the molar value. Calls of active or inactive are those of the source. A value given as a limit tells only on which side of the number the result lay.

Experimental findings from ChEMBL document CHEMBL2021879, “Novel pyrrolopyrimidine analogues as potent dipeptidyl peptidase IV inhibitors based on pharmacokinetic property-driven optimization” (Eur J Med Chem, 2012) are described below.

Dipeptidyl peptidase 8, sequence (Q6V1X1 whole entry): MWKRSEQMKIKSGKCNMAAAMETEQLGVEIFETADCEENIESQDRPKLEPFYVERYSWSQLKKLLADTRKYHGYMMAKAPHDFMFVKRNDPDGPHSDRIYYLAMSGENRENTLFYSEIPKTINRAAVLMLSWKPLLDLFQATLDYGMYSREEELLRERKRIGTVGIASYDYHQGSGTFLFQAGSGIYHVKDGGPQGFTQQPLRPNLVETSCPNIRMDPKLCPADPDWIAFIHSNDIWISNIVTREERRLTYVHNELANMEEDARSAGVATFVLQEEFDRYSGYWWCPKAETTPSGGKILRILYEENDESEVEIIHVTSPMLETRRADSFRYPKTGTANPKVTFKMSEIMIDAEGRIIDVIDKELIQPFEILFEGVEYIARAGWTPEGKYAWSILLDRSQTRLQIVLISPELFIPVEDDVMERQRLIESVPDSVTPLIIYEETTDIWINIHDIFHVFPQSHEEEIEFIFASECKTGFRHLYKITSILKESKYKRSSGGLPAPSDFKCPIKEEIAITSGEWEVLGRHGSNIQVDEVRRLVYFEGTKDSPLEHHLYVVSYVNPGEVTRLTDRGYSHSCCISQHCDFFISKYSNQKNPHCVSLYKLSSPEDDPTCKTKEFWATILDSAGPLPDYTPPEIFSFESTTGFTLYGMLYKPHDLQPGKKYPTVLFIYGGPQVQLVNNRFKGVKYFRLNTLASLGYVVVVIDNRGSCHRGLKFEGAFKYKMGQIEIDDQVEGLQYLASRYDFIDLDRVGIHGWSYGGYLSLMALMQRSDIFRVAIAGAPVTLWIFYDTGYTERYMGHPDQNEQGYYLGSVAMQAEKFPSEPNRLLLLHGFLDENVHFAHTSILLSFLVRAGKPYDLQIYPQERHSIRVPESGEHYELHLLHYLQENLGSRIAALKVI
Dipeptidyl peptidase 9, sequence (Q86TI2 whole entry): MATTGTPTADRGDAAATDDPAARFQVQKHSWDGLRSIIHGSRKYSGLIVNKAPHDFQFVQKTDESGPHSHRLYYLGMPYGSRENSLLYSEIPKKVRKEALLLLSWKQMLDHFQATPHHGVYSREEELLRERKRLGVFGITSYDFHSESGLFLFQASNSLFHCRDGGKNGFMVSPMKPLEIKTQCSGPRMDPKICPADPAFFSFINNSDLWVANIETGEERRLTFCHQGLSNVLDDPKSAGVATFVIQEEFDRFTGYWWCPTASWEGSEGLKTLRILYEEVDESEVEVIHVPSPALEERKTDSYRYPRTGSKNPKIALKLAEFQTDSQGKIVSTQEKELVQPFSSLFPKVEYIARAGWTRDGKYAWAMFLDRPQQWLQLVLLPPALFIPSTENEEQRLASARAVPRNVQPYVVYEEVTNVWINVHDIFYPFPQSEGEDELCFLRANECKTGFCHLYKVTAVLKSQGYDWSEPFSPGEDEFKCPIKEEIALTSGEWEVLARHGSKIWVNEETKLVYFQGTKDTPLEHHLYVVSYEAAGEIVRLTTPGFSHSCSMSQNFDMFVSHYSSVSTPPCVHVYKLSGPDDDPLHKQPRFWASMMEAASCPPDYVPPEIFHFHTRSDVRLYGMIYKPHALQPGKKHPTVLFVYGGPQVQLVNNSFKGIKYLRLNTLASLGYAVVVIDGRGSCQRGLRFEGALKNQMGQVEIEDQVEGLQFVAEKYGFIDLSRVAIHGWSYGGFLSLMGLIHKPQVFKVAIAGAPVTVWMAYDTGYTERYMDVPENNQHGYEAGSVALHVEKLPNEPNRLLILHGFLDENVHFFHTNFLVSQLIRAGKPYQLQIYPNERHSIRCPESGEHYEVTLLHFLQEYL
Dipeptidyl peptidase 4, sequence (P27487 whole entry): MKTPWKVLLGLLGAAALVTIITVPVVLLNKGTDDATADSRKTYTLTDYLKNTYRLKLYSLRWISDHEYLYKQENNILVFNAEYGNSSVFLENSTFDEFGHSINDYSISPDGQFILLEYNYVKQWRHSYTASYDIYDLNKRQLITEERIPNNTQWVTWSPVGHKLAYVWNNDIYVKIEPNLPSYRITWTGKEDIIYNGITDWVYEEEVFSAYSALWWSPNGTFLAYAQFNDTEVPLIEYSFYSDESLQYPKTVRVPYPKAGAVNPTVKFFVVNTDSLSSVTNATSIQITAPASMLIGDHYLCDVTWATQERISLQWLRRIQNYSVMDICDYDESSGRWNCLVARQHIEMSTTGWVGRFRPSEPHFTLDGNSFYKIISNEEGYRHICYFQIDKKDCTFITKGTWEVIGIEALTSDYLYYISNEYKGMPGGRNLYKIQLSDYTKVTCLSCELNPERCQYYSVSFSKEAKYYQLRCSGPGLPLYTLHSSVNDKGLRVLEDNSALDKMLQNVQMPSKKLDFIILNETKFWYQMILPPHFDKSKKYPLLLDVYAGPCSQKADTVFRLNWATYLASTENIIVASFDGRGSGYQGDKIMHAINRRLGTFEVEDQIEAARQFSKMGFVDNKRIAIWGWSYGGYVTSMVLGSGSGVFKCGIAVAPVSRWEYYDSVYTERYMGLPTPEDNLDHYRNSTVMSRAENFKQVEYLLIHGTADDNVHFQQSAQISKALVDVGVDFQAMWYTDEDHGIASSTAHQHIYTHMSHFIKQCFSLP
Voltage-gated inwardly rectifying potassium channel KCNH2, sequence (Q12809 whole entry): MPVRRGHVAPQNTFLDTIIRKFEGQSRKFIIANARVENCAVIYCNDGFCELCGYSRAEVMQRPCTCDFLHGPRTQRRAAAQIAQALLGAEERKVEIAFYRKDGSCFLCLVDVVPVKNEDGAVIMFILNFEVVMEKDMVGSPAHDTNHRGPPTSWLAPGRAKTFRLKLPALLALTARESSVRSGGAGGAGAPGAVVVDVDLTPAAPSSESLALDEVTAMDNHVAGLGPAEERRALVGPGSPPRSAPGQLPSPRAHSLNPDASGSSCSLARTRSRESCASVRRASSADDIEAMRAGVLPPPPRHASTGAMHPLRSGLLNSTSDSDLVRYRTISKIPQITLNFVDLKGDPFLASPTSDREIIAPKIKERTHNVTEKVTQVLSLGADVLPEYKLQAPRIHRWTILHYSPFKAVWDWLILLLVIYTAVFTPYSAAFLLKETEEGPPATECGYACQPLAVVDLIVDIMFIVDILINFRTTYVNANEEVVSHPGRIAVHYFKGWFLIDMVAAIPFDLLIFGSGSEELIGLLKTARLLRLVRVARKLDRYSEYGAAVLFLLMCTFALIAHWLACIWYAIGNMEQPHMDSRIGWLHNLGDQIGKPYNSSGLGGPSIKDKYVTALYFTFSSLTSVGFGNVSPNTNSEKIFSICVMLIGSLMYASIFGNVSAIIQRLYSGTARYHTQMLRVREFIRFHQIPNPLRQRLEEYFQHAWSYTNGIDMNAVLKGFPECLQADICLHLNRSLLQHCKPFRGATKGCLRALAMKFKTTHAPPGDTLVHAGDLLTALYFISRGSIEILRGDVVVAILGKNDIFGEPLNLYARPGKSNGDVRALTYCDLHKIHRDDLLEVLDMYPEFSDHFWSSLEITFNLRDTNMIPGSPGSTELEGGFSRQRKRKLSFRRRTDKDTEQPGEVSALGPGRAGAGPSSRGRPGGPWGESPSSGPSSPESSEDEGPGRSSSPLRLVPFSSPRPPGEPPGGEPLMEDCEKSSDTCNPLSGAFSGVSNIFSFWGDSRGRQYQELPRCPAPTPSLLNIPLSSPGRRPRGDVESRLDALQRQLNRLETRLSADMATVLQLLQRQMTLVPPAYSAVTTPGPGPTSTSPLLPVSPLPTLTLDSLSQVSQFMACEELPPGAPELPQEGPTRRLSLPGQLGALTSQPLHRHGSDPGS

One may read the Papp A→B as how fast a substance crosses the layer from the apical side. By efflux ratio is commonly meant a quotient of directional permeabilities that is used to spot active efflux. Usually Papp B→A stands for the apparent permeability from the basolateral to the apical side of a cell layer. Turning to `N#Cc1ccccc1Cn1c(N2CCC[C@@H](N)C2)nc2c(-c3ccsc3)c[nH]c2c1=O`, in [1], the Papp A→B at 1 h, 10 µM was determined as 1.86 ×10⁻⁶ cm/s. In data set [2], the efflux ratio at 1 h, 10 µM was found to be 11.4. Also, the Papp B→A at 1 h, 10 µM in data set [3] came out at 21.2 ×10⁻⁶ cm/s.

`Cc1csc2c(=O)n(Cc3ccccc3C#N)c(N3CCC[C@@H](N)C3)nc12`: the remaining at 0.5 h, 1 µM in data set [4] came to 0%.

One may read the pIC50 as −log10 of the IC50, conventionally taken in molar units. Low readings indicate a high IC50, high ones a low IC50. `N#Cc1ccccc1Cn1c(N2CCC[C@@H](N)C2)nc2[nH]c(-c3cccnc3)cc2c1=O`: in data set [1], the Papp A→B at 1 h, 10 µM worked out at 2.55 ×10⁻⁶ cm/s. The pIC50 is < 5.00 against Dipeptidyl peptidase 8, 8.63 on Dipeptidyl peptidase 4 and < 5.00 at Dipeptidyl peptidase 9. Further, the Papp B→A at 1 h, 10 µM in data set [3] was found to be 6.01 ×10⁻⁶ cm/s. Besides, the remaining at 0.5 h, 1 µM in data set [4] came to 73.8%.

For `N#Cc1ccccc1Cn1c(N2CCC[C@@H](N)C2)nc2sccc2c1=O`, in data set [4], the remaining at 0.5 h, 1 µM was determined as 24.6%.

Take `N#Cc1ccccc1Cn1c(N2CCC[C@@H](N)C2)nc2c(-c3ccncc3)c[nH]c2c1=O`: the Papp A→B at 1 h, 10 µM in data set [1] was found to be 4.13 ×10⁻⁶ cm/s. In data set [2], the efflux ratio at 1 h, 10 µM amounted to 2.51. For the same molecule, the Papp B→A at 1 h, 10 µM in data set [3] was determined as 10.3 ×10⁻⁶ cm/s. For the same molecule, the remaining at 0.5 h, 1 µM in data set [4] is 28.1%.

For the molecule `N#Cc1ccccc1Cn1c(N2CCC[C@@H](N)C2)nc2scc(C(F)(F)F)c2c1=O`, the remaining at 0.5 h, 1 µM in [4] worked out at 4.6%.

Take `Cc1csc2nc(N3CCC[C@@H](N)C3)n(Cc3ccccc3C#N)c(=O)c12`: the remaining at 0.5 h, 1 µM in data set [4] was determined as 3.27%.

What is called inhibition in vivo is the share of the control response that was lost under treatment. A lower inhibition in vivo goes with a weak effect. Broadly, the bioavailability is dose-corrected exposure relative to a reference, in per cent. For orientation: half-life means the time needed for the level to fall by half in the phase considered. For `N#Cc1ccccc1Cn1c(N2CCC[C@@H](N)C2)nc2c(Br)c[nH]c2c1=O`, in data set [1], the Papp A→B at 1 h, 10 µM was determined as 2.81 ×10⁻⁶ cm/s. The molecule further had an inhibition in vivo at 1 mg/kg in the data set with Mus musculus [5] of 27.9%. Moreover, the inhibition in vivo at 3 mg/kg in the data set on Mus musculus [6] came out at 51.9%. Moreover, the bioavailability in [7] stood at 41%. Moreover, the half-life in data set [8] is 2 h. The pIC50 against Dipeptidyl peptidase 8 was < 5.00; in data set [11] it was < 3.52; at Dipeptidyl peptidase 9 it was < 5.00. The inhibition result with Mus musculus [9] was “Active”. In addition, in the data set with Mus musculus [10], the inhibition in vivo at 10 mg/kg came to 72.7%. Besides, the Papp B→A at 1 h, 10 µM in data set [3] was 18.4 ×10⁻⁶ cm/s. Besides, in data set [4], the remaining at 0.5 h, 1 µM worked out at 78%.

In data set [7], `N#Cc1ccccc1Cn1c(N2CCC[C@@H](N)C2)nc2[nH]ccc2c1=O` showed a bioavailability of 5.7%. Moreover, the remaining at 0.5 h, 1 µM in [4] was 65.1%.

As to `N#Cc1ccccc1Cn1c(N2CCC[C@@H](N)C2)nc2[nH]c(-c3ccc(F)cc3)cc2c1=O`, in data set [1], the Papp A→B at 1 h, 10 µM turned out to be 0.59 ×10⁻⁶ cm/s. Also, in data set [2], the efflux ratio at 1 h, 10 µM worked out at 45.3. The basolateral-to-apical permeability (Papp B→A) at 1 h, 10 µM in data set [3] amounted to 26.6 ×10⁻⁶ cm/s.

Take `N#Cc1ccccc1Cn1c(N2CCC[C@@H](N)C2)nc2[nH]c(Br)cc2c1=O`: the Papp A→B at 1 h, 10 µM in [1] was 5.48 ×10⁻⁶ cm/s. For the same molecule, the pIC50 at Dipeptidyl peptidase 8 is < 4.60; against Dipeptidyl peptidase 4, 8.58; against Dipeptidyl peptidase 9, < 4.60. Besides, the Papp B→A at 1 h, 10 µM in data set [3] was 11.4 ×10⁻⁶ cm/s. In addition, the remaining at 0.5 h, 1 µM in data set [4] turned out to be 71.9%.

Regarding `Cn1c(Br)c(Br)c2c(=O)n(Cc3ccccc3C#N)c(N3CCC[C@@H](N)C3)nc21`, the Papp A→B at 1 h, 10 µM in data set [1] came to 2.5 ×10⁻⁶ cm/s. Also, the efflux ratio at 1 h, 10 µM in data set [2] was found to be 3.37. Moreover, the Papp B→A at 1 h, 10 µM in data set [3] was 8.41 ×10⁻⁶ cm/s. In addition, in [4], the remaining at 0.5 h, 1 µM was 41%.

Take `Cn1ccc2c(=O)n(Cc3ccccc3C#N)c(N3CCC[C@@H](N)C3)nc21`: the apparent permeability from apical to basolateral (Papp A→B) at 1 h, 10 µM in [1] worked out at 1.84 ×10⁻⁶ cm/s. In addition, the efflux ratio at 1 h, 10 µM in [2] came to 13.3. Also, the Papp B→A at 1 h, 10 µM in data set [3] came out at 24.6 ×10⁻⁶ cm/s.

Take `N#Cc1ccccc1Cn1c(N2CCC[C@@H](N)C2)nc2ccsc2c1=O`: in data set [12], the metabolised at 0.5 h, 1 µM turned out to be 93%. This molecule also had a bioavailability in data set [7] of 23.3%. For the same molecule, the inhibition result with Mus musculus [9] is “Active”. For the same molecule, in data set [4], the remaining at 0.5 h, 1 µM came to 6.6%.

Turning to `Cn1c(=O)cc(N2CCC[C@@H](N)C2)n(Cc2ccccc2C#N)c1=O`, the inhibition entry in the data set on Mus musculus [9] was “Active”.

Consider `N#Cc1ccccc1Cn1c(N2CCC[C@@H](N)C2)nc2cc[nH]c2c1=O`, for which the Papp A→B at 1 h, 10 µM in [1] came to 3.44 ×10⁻⁶ cm/s. Besides, the efflux ratio at 1 h, 10 µM in data set [2] is 4.2. Besides, in [3], the Papp B→A at 1 h, 10 µM was determined as 14.4 ×10⁻⁶ cm/s. Also, the remaining at 0.5 h, 1 µM in data set [4] turned out to be 39.2%.

As to `N#Cc1ccccc1Cn1c(N2CCC[C@@H](N)C2)nc2c(-c3cccnc3)c[nH]c2c1=O`, in data set [1], the Papp A→B at 1 h, 10 µM was 0.3 ×10⁻⁶ cm/s. Also, in data set [2], the efflux ratio at 1 h, 10 µM came to 37.8. The Papp B→A at 1 h, 10 µM in [3] was found to be 11.3 ×10⁻⁶ cm/s.

`Cc1cc2c(=O)n(Cc3ccccc3C#N)c(N3CCC[C@@H](N)C3)nc2[nH]1`: the Papp A→B at 1 h, 10 µM in data set [1] was found to be 4.36 ×10⁻⁶ cm/s. In addition, the pIC50 against Dipeptidyl peptidase 8 is < 4.60; on Dipeptidyl peptidase 4, 7.86; against Dipeptidyl peptidase 9 it was < 4.60. Also, the Papp B→A at 1 h, 10 µM in data set [3] was determined as 9.36 ×10⁻⁶ cm/s. In addition, the remaining at 0.5 h, 1 µM in [4] came to 91.4%.
